Active and inactive are the calls of the source.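 How the source made its calls: active means viability at or below 30% in both replicate assays; inconclusive means viability at or below 30% in just one of the two assays; inactive means the rest.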
Assay: HUVEC growth inhibition – cell-based, human, primary screen (AID 575);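 further: 100% = median of untreated cell wells with 0.1% DMSO on each plate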
Conditions: HUVEC proliferation, CellTiter-Glo luminescence, 72 h; at 10 µM; hits give low values
Outline: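 Timing: 72 h treatment at 37 °C; material: HUVEC primary cells; technique: CellTiter-Glo luminescence measuring cellular ATP; controls: vehicle and MePR control wells; measure: percent of median DMSO-control luminescence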

SMILES	viability
CCOC(=O)N1CCC(NC(=O)CCc2c(C)nc3c(c(C)nn3C(C)(C)C)c2C)CC1	82.2% (inactive)
Cc1cc2nc(C3CCN(CC4COc5ccccc5O4)CC3)[nH]c2cc1C (stereo not given)	3.41% (active)
CNC(=O)Nc1cccc(C(F)(F)F)c1	93% (inactive)
COc1ccccc1C1CC(c2ccc(C)cc2)Nc2ncnn21 (stereo not given)	108% (inactive)
CCCn1c2ccccc2c2nnc(SCC(=O)OCC)nc21	88.8% (inactive)
Cc1nnc2ccc(N3CCN(c4cccc(C(F)(F)F)c4)CC3)nn12	75% (inactive)
O=C(Cn1ccc2ccccc2c1=O)NCCC(=O)NC1CCN(Cc2ccccc2)CC1	107% (inactive)
Cc1nc(SCC(=O)Nc2ccccc2C(F)(F)F)c2c(=O)n(C)c(=O)n(C)c2n1	80.3% (inactive)
CCOC(=O)N1CCC(NC(=O)CSCc2nc(-c3cccc(OC)c3)oc2C)CC1	97.7% (inactive)
COc1cc(C(=O)N2CCC(c3nc(-c4cccnc4)no3)CC2)cc(OC)c1OC	110% (inactive)
O=C(Nc1ccc2c(c1)OCCO2)c1ccco1	78.7% (inactive)
CCOC(=O)c1cnc(-n2nc(C)cc2C)nc1Nc1cccc(C(C)=O)c1	95.7% (inactive)
O=c1[nH]cnc2c1nc(SCc1ccccc1)n2C1OC(CO)C(O)C1O (stereo not given)	92.4% (inactive)
COc1ccc(CCn2c(-c3ccco3)nc3nc4ccccc4nc32)cc1	62.8% (inactive)
O=S(=O)(c1ccc(-c2csc(-c3cccnc3)n2)cc1)N1CCCCC1	81.1% (inactive)
CCCOc1nc(N)c(C#N)c(-c2ccccc2F)c1C#N	82.6% (inactive)
COc1cc(OC)c(OC)cc1CN(C)CCc1ccccn1	96.7% (inactive)
CCOC(=O)c1c(-c2cccs2)csc1NC(=O)CCCC(=O)O	78.3% (inactive)
Cc1cccc(-c2c3c(=O)n(C)c(=O)n(C)c3cn2-c2ccc(O)cc2)c1	108% (inactive)
CCN(C(=O)CCc1nc(-c2ccccc2F)no1)c1cc(OC)ccc1OC	68.1% (inactive)

SMILES	viability
CCc1nc(SCC(=O)Nc2nccs2)c2oc3ccccc3c2n1	109% (inactive)
Cc1c(C#N)sc2nc(-c3ccccc3)nc(N3CCCC3)c12	82.1% (inactive)
Cc1cccc(N=C2NC(=O)CS2)c1C	87.1% (inactive)
COCCNC(=O)c1ccc2c(c1)nc(C)n2-c1cccc(F)c1	92.7% (inactive)
CCOC(=O)c1[nH]c2ccc(C)cc2c1N=C(C)N(C)C	96.5% (inactive)
COc1ccc2nc(N3CCC(C)CC3)c(C#N)cc2c1	86.6% (inactive)
Cc1ccccc1NS(=O)(=O)c1cc(S(C)(=O)=O)ccc1Cl	110% (inactive)
Cc1cc(C)c2c(N)c(C(=O)N3CCN(c4ncccn4)CC3)sc2n1	98.2% (inactive)
Cc1cc(C)n2nc3nc(N4CCCCC4)nc(-c4ccco4)c3c2n1	79.5% (inactive)
O=C(O)c1cc(=O)cc(C(=O)O)[nH]1	102% (inactive)
COc1ccc(NC(C)=O)cc1NC(=O)CN1CCN(c2ccccn2)CC1	96% (inactive)
CCOC(=O)c1cccc(NC(=O)CS(=O)(=O)Cc2nc(-c3cccc(OC)c3)oc2C)c1	95.2% (inactive)
O=C(CCc1nc2ccccc2s1)OCC(=O)N1CCN(C(=O)c2ccco2)CC1	91.1% (inactive)
Cc1ccccc1CS(=O)(=O)Cc1ccc(C(=O)NCCCN2CCOCC2)o1	104% (inactive)
CCOC(=O)c1cccc(NC(=O)Cn2cnc3c2c(=O)n(C)c(=O)n3C)c1	102% (inactive)
O=C(Nc1ccon1)c1csc2c1CCCC2	83.2% (inactive)
CC(C)(C)n1ncc2c(=O)n(CC(=O)NCCc3ccccc3)cnc21	107% (inactive)
Cc1cccc2sc(NC(=O)CN(C)S(=O)(=O)c3cccs3)nc12	48.8% (inactive)
CCOC(=O)c1cccc(NC(=O)CSc2nnc(C3CCCCC3)n2C)c1	92.3% (inactive)
CCCc1nnc2n1N=C(c1ccc(OC)c(OC)c1)CS2	68.7% (inactive)

Reference: PubChem BioAssay
